Assay results reported in ChEMBL document CHEMBL5661979, “Pharmacological inhibition of BMK1 suppresses tumor growth through promyelocytic leukemia protein” (Cancer Cell, 2010).

Legend:
[1] = biological target: T1, Phosphatidylinositol 5-phosphate 4-kinase type-2 alpha (Homo sapiens, UniProt P48426); experiment: Inhibition of PIP5K2A in human HeLa cells lysate pre incubated for 15 mins followed by ADP acyl phosphate probe addition and measured after 10 mins by LC-MS/MS analysis; type: subcellular
T1 sequence (P48426 whole entry): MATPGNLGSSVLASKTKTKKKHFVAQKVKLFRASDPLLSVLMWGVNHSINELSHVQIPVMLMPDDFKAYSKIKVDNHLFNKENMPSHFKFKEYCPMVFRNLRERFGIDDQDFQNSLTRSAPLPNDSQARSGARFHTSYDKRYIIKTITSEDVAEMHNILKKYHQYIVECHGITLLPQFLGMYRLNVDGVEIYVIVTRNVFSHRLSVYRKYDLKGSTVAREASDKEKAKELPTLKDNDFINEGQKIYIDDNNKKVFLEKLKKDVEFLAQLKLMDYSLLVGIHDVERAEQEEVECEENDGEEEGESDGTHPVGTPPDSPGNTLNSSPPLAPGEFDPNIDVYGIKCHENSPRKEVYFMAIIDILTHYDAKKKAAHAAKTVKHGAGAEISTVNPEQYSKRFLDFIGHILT

[2] = biological target: Serine/threonine-protein kinase 4 (Homo sapiens, UniProt Q13043); experiment: Inhibition of MST1 in human HeLa cells lysate pre incubated for 15 mins followed by ATP acyl phosphate probe addition and measured after 10 mins by LC-MS/MS analysis; type: subcellular
RPS6KA1/RPS6KA2/RPS6KA3 = RPS6KA1/RPS6KA2/RPS6KA3 (Homo sapiens, UniProt P51812+Q15349+Q15418); experiment: Inhibition of RSK1/2/3 in human HeLa cells lysate at 2 uM pre incubated for 15 mins followed by ATP acyl phosphate probe addition and measured after 10 mins by LC-MS/MS analysis relative to control; type: subcellular; conditions: time 25.0 min
[3] = biological target: Glycogen synthase kinase-3 beta (Homo sapiens, UniProt P49841); experiment: Inhibition of GSK3B isoform 2 in human HeLa cells lysate at 50 uM pre incubated for 15 mins followed by ADP acyl phosphate probe addition and measured after 10 mins by LC-MS/MS analysis relative to control; type: subcellular; conditions: time 25.0 min
[4] = biological target: Mixed lineage kinase domain-like protein (Homo sapiens, UniProt Q8NB16); experiment: Inhibition of MLKL in human HeLa cells lysate pre incubated for 15 mins followed by ADP acyl phosphate probe addition and measured after 10 mins by LC-MS/MS analysis; type: subcellular
[5] = biological target: Tyrosine-protein kinase Fer (Homo sapiens, UniProt P16591); experiment: Inhibition of FER in human HeLa cells lysate at 10 uM pre incubated for 15 mins followed by ATP acyl phosphate probe addition and measured after 10 mins by LC-MS/MS analysis relative to control; type: subcellular; conditions: time 25.0 min
[6] = Inhibition of NEK6/7 in human HeLa cells lysate at 10 uM pre incubated for 15 mins followed by ATP acyl phosphate probe addition and measured after 10 mins by LC-MS/MS analysis relative to control; conditions: 25 min, condition cancer
[7] = biological target: Serine/threonine-protein kinase 24 (Homo sapiens, UniProt Q9Y6E0); experiment: Inhibition of MST3 in human HeLa cells lysate pre incubated for 15 mins followed by ADP acyl phosphate probe addition and measured after 10 mins by LC-MS/MS analysis; type: subcellular
[8] = biological target: T2, Mitogen-activated protein kinase kinase kinase kinase 2 (Homo sapiens) (UniProt Q12851); experiment: Inhibition of GCK in human HeLa cells lysate at 50 uM pre incubated for 15 mins followed by ADP acyl phosphate probe addition and measured after 10 mins by LC-MS/MS analysis relative to control; type: subcellular; conditions: time 25.0 min
T2 sequence (whole entry): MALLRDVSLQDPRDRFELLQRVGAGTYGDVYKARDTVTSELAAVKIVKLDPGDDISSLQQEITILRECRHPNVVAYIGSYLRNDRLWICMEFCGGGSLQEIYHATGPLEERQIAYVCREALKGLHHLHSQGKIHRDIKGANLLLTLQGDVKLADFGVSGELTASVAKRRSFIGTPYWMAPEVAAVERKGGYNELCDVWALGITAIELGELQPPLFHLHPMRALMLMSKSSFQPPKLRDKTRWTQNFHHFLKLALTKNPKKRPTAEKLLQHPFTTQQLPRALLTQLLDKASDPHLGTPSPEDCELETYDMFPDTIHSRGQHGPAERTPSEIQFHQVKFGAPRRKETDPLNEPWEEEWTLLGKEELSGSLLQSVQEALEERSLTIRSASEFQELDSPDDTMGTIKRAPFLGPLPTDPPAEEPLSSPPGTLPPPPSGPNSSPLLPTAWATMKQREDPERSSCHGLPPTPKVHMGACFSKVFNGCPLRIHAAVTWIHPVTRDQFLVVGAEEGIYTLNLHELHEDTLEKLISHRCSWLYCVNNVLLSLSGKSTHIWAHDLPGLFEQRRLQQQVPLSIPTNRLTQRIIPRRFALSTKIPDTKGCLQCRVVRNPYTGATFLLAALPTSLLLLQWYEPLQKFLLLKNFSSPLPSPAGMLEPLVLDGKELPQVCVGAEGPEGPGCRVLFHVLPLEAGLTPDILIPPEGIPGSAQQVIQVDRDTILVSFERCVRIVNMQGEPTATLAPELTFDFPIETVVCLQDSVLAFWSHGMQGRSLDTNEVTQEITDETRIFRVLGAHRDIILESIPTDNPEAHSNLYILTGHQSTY

[9] = biological target: Calcium/calmodulin-dependent protein kinase type II subunit delta (Homo sapiens, UniProt Q13557); experiment: Inhibition of CAMK2d in human HeLa cells lysate pre incubated for 15 mins followed by ATP acyl phosphate probe addition and measured after 10 mins by LC-MS/MS analysis; type: subcellular
In short: (§1)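 KiNativ-type profiling in HeLa lysate (5 mg/mL total protein). Lysate preincubated 15 min with inhibitor at 50, 10, 2, 0.8 or 0 μM, then ATP or ADP acylphosphate probe added (5 μM final) for 10 min. Reaction stopped with urea and analysed by targeted MS, using up to four fragment ions per kinase peptide-probe conjugate. % inhibition calculated against untreated lysate. Duplicate reactions.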

[10] = biological target: Serine/threonine-protein kinase Aurora (Homo sapiens, UniProt Q96GD4+Q9UQB9+O14965); experiment: Inhibition of AurA/AurB/AurC in human HeLa cells lysate at 2 uM pre incubated for 15 mins followed by ATP acyl phosphate probe addition and measured after 10 mins by LC-MS/MS analysis relative to control; type: subcellular; conditions: time 25.0 min; in short: as §1
[11] = Inhibition of NEK6/7 in human HeLa cells lysate at 2 uM pre incubated for 15 mins followed by ATP acyl phosphate probe addition and measured after 10 mins by LC-MS/MS analysis relative to control; conditions: 25 min, condition cancer
[12] = biological target: Cyclin-dependent kinase 5 (Homo sapiens, UniProt Q00535); experiment: Inhibition of CDK5 in human HeLa cells lysate pre incubated for 15 mins followed by ADP acyl phosphate probe addition and measured after 10 mins by LC-MS/MS analysis; type: subcellular
In short: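 KiNativ profiling in HeLa lysate (5 mg/mL total protein). Lysate incubated 15 min with inhibitor at 50, 10, 2, 0.8 or 0 μM. ATP or ADP acylphosphate probe then added (5 μM final) and reacted 10 min. Reaction stopped with urea and analysed by targeted MS, using up to four fragment ions per kinase peptide-probe conjugate. % inhibition taken against untreated lysate. Run in duplicate.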

Sequence of Serine/threonine-protein kinase 4 (Q13043 whole entry): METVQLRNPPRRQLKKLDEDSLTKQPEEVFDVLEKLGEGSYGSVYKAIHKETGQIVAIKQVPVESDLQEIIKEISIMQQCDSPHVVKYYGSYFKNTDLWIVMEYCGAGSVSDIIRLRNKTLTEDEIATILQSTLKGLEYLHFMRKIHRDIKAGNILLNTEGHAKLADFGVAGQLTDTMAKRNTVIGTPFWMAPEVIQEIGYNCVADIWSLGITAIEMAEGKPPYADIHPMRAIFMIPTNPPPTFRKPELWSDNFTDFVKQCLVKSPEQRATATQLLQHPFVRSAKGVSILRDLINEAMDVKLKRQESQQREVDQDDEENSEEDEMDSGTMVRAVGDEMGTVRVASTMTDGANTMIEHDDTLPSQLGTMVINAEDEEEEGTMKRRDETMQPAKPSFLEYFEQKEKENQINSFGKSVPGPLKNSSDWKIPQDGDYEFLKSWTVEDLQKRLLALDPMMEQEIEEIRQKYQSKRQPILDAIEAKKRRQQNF
Sequence of Calcium/calmodulin-dependent protein kinase type II subunit delta (Q13557 whole entry, the tested form may be a part): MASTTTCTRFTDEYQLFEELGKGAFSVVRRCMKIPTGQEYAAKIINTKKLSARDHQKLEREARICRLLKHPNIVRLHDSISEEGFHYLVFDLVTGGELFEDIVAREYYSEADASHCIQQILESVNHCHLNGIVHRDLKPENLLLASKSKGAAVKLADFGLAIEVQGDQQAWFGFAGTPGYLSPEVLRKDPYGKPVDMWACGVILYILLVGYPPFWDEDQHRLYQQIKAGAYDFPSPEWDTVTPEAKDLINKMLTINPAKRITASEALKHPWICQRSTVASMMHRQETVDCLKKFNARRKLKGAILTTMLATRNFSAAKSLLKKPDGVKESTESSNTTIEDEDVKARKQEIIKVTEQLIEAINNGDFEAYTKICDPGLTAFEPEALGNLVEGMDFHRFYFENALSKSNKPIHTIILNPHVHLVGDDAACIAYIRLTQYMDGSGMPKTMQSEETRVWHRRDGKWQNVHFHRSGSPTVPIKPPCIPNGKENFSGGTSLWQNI
Sequence of Cyclin-dependent kinase 5 (Q00535 whole entry, the tested form may be a part): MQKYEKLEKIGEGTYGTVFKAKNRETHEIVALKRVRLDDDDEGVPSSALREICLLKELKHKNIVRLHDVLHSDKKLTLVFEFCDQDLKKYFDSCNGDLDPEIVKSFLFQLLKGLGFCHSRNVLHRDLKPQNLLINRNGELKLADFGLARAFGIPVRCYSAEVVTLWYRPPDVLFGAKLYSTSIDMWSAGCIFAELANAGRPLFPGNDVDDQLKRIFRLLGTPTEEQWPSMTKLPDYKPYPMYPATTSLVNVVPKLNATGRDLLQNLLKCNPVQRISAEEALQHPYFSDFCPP
Sequence of Mixed lineage kinase domain-like protein (Q8NB16 whole entry, the tested form may be a part): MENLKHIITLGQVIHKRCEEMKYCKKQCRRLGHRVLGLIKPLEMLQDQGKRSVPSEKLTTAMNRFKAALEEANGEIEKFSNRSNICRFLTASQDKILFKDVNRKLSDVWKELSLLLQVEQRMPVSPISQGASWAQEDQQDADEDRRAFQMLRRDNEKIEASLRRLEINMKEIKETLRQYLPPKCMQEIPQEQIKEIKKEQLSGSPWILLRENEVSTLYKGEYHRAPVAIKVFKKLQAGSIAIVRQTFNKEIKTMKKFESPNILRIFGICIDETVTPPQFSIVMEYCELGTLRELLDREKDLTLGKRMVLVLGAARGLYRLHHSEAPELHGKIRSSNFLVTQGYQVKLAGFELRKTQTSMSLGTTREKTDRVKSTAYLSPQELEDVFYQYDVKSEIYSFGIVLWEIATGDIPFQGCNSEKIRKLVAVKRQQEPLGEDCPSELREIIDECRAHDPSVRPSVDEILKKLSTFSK
Sequence of Glycogen synthase kinase-3 beta (P49841 whole entry, looked up, the tested form may be a part, canonical isoform): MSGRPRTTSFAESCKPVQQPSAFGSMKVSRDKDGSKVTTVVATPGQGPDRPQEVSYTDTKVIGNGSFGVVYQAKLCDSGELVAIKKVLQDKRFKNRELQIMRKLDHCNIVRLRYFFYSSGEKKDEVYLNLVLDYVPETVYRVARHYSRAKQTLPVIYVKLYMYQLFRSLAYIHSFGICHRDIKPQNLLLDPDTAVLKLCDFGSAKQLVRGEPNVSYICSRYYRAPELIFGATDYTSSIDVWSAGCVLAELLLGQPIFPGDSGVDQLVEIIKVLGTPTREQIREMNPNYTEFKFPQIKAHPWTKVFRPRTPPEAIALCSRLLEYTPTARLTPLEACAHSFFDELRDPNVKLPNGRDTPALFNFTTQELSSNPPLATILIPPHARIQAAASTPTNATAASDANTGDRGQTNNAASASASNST
Sequence of Tyrosine-protein kinase Fer (P16591 whole entry, looked up): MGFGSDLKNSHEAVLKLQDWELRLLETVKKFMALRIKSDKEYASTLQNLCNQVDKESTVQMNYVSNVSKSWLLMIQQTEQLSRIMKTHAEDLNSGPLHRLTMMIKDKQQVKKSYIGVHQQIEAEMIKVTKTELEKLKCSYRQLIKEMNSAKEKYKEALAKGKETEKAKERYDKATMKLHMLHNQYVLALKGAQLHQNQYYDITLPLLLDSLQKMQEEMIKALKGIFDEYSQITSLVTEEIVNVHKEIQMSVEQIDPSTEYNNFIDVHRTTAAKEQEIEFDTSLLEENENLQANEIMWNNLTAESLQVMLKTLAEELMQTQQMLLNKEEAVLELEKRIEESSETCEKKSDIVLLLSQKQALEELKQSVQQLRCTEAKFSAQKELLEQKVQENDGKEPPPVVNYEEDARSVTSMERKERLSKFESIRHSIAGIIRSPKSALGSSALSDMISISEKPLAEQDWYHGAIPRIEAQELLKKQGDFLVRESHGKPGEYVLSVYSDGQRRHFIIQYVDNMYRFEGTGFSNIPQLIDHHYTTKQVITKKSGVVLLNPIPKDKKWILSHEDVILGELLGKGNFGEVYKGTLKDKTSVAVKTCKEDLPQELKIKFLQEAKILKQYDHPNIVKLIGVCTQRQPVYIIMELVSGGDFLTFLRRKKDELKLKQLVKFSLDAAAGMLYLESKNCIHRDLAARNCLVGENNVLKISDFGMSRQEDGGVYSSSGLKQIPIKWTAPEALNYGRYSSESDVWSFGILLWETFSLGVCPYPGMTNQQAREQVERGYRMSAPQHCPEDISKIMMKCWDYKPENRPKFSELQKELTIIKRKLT
Sequence of Serine/threonine-protein kinase 24 (Q9Y6E0 whole entry): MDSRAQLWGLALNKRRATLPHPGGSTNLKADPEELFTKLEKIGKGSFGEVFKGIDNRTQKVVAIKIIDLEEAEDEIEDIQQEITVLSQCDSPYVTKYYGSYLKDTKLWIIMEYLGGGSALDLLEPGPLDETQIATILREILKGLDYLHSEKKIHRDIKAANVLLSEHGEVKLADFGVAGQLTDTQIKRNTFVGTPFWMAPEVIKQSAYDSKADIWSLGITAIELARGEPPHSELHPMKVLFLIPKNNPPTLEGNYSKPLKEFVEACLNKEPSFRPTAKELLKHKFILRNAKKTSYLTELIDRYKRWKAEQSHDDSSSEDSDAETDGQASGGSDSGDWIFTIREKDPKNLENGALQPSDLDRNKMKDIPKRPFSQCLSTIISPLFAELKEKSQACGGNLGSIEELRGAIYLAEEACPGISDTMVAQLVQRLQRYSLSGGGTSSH
Sequence of Serine/threonine-protein kinase Aurora (O14965 whole entry, looked up): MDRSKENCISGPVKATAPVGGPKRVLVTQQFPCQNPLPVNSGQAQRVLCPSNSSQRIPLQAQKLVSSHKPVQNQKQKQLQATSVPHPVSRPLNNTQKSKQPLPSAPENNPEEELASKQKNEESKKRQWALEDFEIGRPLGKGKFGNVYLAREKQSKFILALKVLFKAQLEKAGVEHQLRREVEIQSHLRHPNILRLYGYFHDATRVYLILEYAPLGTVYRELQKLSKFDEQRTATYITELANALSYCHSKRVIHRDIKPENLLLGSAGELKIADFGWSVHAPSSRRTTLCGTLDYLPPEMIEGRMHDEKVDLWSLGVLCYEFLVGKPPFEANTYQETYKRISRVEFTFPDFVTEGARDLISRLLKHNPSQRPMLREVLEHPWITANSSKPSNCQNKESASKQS
Sequence of Serine/threonine-protein kinase Aurora (Q96GD4 whole entry, looked up): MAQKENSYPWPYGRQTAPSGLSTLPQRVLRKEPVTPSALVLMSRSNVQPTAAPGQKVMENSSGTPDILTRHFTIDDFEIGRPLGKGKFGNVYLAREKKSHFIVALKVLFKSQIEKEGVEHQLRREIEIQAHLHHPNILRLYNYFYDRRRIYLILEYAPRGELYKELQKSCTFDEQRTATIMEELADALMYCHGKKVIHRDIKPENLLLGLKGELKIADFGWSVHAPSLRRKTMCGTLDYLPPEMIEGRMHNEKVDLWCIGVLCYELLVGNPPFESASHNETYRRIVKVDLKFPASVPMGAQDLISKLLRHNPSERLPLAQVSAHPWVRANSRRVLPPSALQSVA
Sequence of Serine/threonine-protein kinase Aurora (Q9UQB9 whole entry, looked up): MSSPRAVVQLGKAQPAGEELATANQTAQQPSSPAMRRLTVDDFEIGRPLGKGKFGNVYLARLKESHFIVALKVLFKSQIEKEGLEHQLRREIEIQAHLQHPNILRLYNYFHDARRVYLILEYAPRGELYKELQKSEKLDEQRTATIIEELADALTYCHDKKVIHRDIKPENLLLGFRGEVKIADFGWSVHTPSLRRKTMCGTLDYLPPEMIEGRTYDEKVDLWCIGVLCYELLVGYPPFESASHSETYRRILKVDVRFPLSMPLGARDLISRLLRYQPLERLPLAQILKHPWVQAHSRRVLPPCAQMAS

CCOc1cc(N2CCC(O)CC2)ccc1Nc1ncc2c(n1)N(C)c1ccccc1C(=O)N2C
IC50 [1]: > 50 µM | IC50 [2]: > 50 µM | inhibition (RPS6KA1/RPS6KA2/RPS6KA3): 11.6% | inhibition [3]: 5.1% | IC50 [4]: > 50 µM | inhibition [5]: 0% | inhibition at 10 µM [6]: -10.7% | IC50 [7]: > 50 µM | inhibition [8]: 34.5% | IC50 [9]: > 50 µM | inhibition [10]: -5.8% | inhibition at 2 µM [11]: -4.1% | IC50 [12]: > 50 µM
